Columns and labels:
Dopamine receptor [1] = assay: Inhibition of [3H]spiroperidol (0.5 nM) binding to dopamine receptor from rat striatal membrane.
Rattus norvegicus [2] = assay: Antagonistic activity against amphetamine-induced stereotypy in rats; (5 mg/kg administered ip 1 hr after the test compound).; assay type: functional
Method in brief: (§1)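 Rats housed singly in covered compartments, briefly acclimated, then dosed sc in groups of five at doses spaced 0.5 log unit (1, 3.2, 10, 32 mg/kg). d-Amphetamine sulfate 5 mg/kg ip given 1, 5 and 24 h later. Behaviour scored on a six-point scale 1 h after each challenge. ED50 by linear regression or by inspection; no fiducial limits.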

Rattus norvegicus [3] = assay: Compound was tested for the antagonistic activity against amphetamine-induced stereotypy in rats; (5 mg/kg administered ip 5 hr after the test compound).; assay type: functional; method in brief: as §1
Rattus norvegicus [4] = assay: Compound was tested for the antagonistic activity against amphetamine-induced stereotypy in rats; (5 mg/kg administered ip 24 hr after the test compound).; assay type: functional; method in brief: as §1
Mus musculus [5] = assay: Compound was tested for the anticholinergic activity against tetrabenazine-treated mice; activity expressed as the pupil size at the dose of 32 mg/kg sc; assay type: functional; conditions: route subcutaneous
Rattus norvegicus [6] = assay: Compound was tested for the antagonistic activity against amphetamine-induced stereotypy in rats; (5 mg/kg administered ip 5 hr after the test compound); assay type: functional; method in brief: as §1
Rattus norvegicus [7] = assay: Compound was tested for the antagonistic activity against amphetamine-induced stereotypy in rats; (5 mg/kg administered ip 24 hr after the test compound); assay type: functional; method in brief: as §1
Dopamine receptor [8] = assay: Compound was tested for inhibition of [3H]spiroperidol (0.5 nM) binding to dopamine receptor from rat striatal membrane; Insoluble
Rattus norvegicus [9] = species: Rattus norvegicus; assay: Compound was tested for the antagonistic activity against amphetamine-induced stereotypy in rat.; assay type: functional; method in brief: as §1
Rattus norvegicus [10] = assay: Compound was tested for the antagonistic activity against amphetamine-induced stereotypy in rats; (5 mg/kg administered ip 5 after the test compound).; assay type: functional; method in brief: as §1
Mus musculus [11] = assay: Compound was tested for the anticholinergic activity against tetrabenazine-treated mice; activity expressed as the pupil size at the dose of 1 mg/kg sc; conditions: route subcutaneous
Mus musculus [12] = assay: Compound was tested for the anticholinergic activity against tetrabenazine-treated mice; activity expressed as the pupil size at the dose of 100 mg/kg sc; assay type: functional; conditions: route subcutaneous
Method in brief: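 Groups of five mice dosed sc with test compound, then 1 h later tetrabenazine 32 mg/kg ip. After 30 min, pupil size measured with a binocular microscope; reticle readings converted to mm. Reported as mean ± SD pupil size (mm). Vehicle-pretreated tetrabenazine control groups of five run alongside.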

Mus musculus [13] = assay: Compound was tested for the anticholinergic activity against tetrabenazine-treated mice; activity expressed as the pupil size at the dose of 10 mg/kg sc; assay type: functional; conditions: route subcutaneous
Method in brief: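 Mice in groups of five dosed sc, then given tetrabenazine 32 mg/kg ip 1 h later. Pupils measured 30 min afterward under a binocular microscope, with reticle readings converted to mm. Reported as mean ± SD pupil size. Vehicle-pretreated tetrabenazine groups served as controls.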

[14] = Rattus norvegicus, ip, 1 h, read-out: ED50
[15] = Rattus norvegicus, ip, 5 h, read-out: ED50
[16] = Rattus norvegicus, ip, 24 h, read-out: ED50

SMILES	IC50 (Dopamine receptor [1]) [µM]	ED50 (Rattus norvegicus [2]; [14]) [mg/kg]	ED50 (Rattus norvegicus [3]) [mg/kg]	ED50 (Rattus norvegicus [4]) [mg/kg]	other results
OC(CCN1CC[C@H]2[C@H](C1)c1cc(F)ccc1N2c1ccc(F)cc1)(c1ccccc1)c1ccccc1	0.22	> 10	> 10	–	–
O=C1CNC(=O)N1CCN1CCC2c3cc(F)ccc3N(c3ccc(F)cc3)C2C1 (configuration not stated)	0.026	0.57	0.57	> 32	–
O=C1CNC(=O)N1CCCN1CCC2c3cc(F)ccc3N(c3ccc(F)cc3)C2C1 (configuration not stated)	0.014	0.11	0.05	> 0.32	–
O=C(CCCN1CC[C@H]2[C@H](C1)c1cc(F)ccc1N2c1ccc(F)cc1)NC1CCCCC1	0.012	0.45	0.14	0.57	Pupil size (Mus musculus [5]): 0.23 mm
Fc1ccc(N2c3ccc(F)cc3[C@H]3CNCC[C@@H]32)cc1	0.0067	0.36	–	–	ED50 (Rattus norvegicus [6]; [15]): 0.45 mg/kg; ED50 (Rattus norvegicus [7]; [16]): > 10 mg/kg
I.O=C(CCCN1CC[C@H]2[C@H](C1)c1cc(F)ccc1N2c1ccc(F)cc1)N(c1ccccc1)C1CCCCC1	–	> 32	1	< 32	IC50 (Dopamine receptor [8]): Insoluble
Cl.O=C(Nc1ccccc1)OCCN1CC[C@H]2[C@H](C1)c1cc(F)ccc1N2c1ccc(F)cc1	0.045	0.57	0.45	2.3	–
Cl.Fc1ccc(N(c2ccc(F)cc2)C2CCNCC2)cc1	> 1	–	–	–	–
CN1CCC2C(C1)c1cc(F)ccc1N2c1ccc(F)cc1.Cl (configuration not stated)	0.0075	–	–	–	ED50 (Rattus norvegicus [9]): 0.3 mg/kg
Cl.O=C1CNC(=O)N1CCCCCCN1CC[C@@H]2c3cc(F)ccc3N(c3ccc(F)cc3)[C@H]2C1	0.014	0.13	0.02	0.07	–
Cl.O=C(NCCCCCCN1CCc2c(c3cc(F)ccc3n2-c2ccc(F)cc2)C1)c1ccccc1	0.0085	–	–	–	ED50 (Rattus norvegicus [9]): > 10 mg/kg
Cl.O=C1CNC(=O)N1CCCCCCN1CCc2c(n(-c3ccc(F)cc3)c3ccc(F)cc23)C1	0.0058	1	0.75	> 10	–
Cl.O=C(O)CCCN1CCC2C(C1)c1cc(F)ccc1N2c1ccc(F)cc1 (configuration not stated)	0.14	–	–	–	ED50 (Rattus norvegicus [9]): 0.36 mg/kg
Cl.O=C(NCCCCCCN1CCC2C(C1)c1cc(F)ccc1N2c1ccc(F)cc1)c1ccccc1 (configuration not stated)	0.013	–	–	–	ED50 (Rattus norvegicus [9]): 0.1 mg/kg
Cl.OC(CCCN1CCC(N(c2ccc(F)cc2)c2ccc(F)cc2)CC1)c1ccc(F)cc1 (configuration not stated)	1	–	–	–	–
CC(=O)NCCCCN1CCC2C(C1)c1cc(F)ccc1N2c1ccc(F)cc1.Cl (configuration not stated)	0.013	–	–	–	ED50 (Rattus norvegicus [9]): 0.006 mg/kg
Cl.O=C(CCCN1CCC(N(c2ccc(F)cc2)c2ccc(F)cc2)CC1)c1ccc(F)cc1	0.068	> 32	–	> 32	–
Cl.O[C@H](CCCN1CCC2C(C1)c1cc(F)ccc1N2c1ccc(F)cc1)c1ccc(F)cc1 (some centres not stated)	0.025	0.21	0.05	0.02	–
Cl.O=C(CCCN1CC[C@H]2[C@H](C1)c1cc(F)ccc1N2c1ccc(F)cc1)Nc1ccccc1	0.019	0.45	–	1.8	Pupil size (Mus musculus [5]): 0.28 mm; ED50 (Rattus norvegicus [10]): 0.18 mg/kg
Cl.O=C(O)CCCN1CCc2c(c3cc(F)ccc3n2-c2ccc(F)cc2)C1	> 0.32	–	–	–	–

SMILES	IC50 (Dopamine receptor [1]) [µM]	ED50 (Rattus norvegicus [2]; [14]) [mg/kg]	ED50 (Rattus norvegicus [3]) [mg/kg]	ED50 (Rattus norvegicus [4]) [mg/kg]	other results
Cl.O=C1CNC(=O)N1CCCCN1CC[C@@H]2c3cc(F)ccc3N(c3ccc(F)cc3)[C@H]2C1	0.012	0.057	0.018	0.18	–
Cl.O=C1CNC(=O)N1CCCCCCN1CCC2c3cc(F)ccc3N(c3ccc(F)cc3)C2C1 (configuration not stated)	0.0094	0.18	0.033	> 0.32	–
CC(=O)NCCCCN1CCc2c(c3cc(F)ccc3n2-c2ccc(F)cc2)C1.Cl	0.054	–	–	–	ED50 (Rattus norvegicus [9]): > 3.2 mg/kg
Cl.O=C1CNC(=O)N1CCCCCN1CC[C@@H]2c3cc(F)ccc3N(c3ccc(F)cc3)[C@H]2C1	0.006	0.04	0.02	0.05	–
CN1CCc2c(c3cc(F)ccc3n2-c2ccc(F)cc2)C1.Cl	–	–	–	–	ED50 (Rattus norvegicus [9]): > 1 mg/kg
Fc1ccc(N2c3ccc(F)cc3[C@@H]3CNCC[C@H]32)cc1	3.2	–	–	–	–
O=C(NCCN1CC[C@H]2[C@H](C1)c1cc(F)ccc1N2c1ccc(F)cc1)C(CO)c1ccccc1 (some centres not stated)	0.035	2.8	0.89	32	Pupil size (Mus musculus [5]): 0.23 mm
Fc1ccc(N2c3ccc(F)cc3[C@H]3CN(CCn4c5ccccc5c5ccccc54)CC[C@@H]32)cc1	–	> 32	> 32	–	IC50 (Dopamine receptor [8]): Insoluble
Fc1ccc(-n2c3c(c4cc(F)ccc42)CNCC3)cc1	0.35	> 10	–	–	–
O[C@H](CCCN1CC[C@H]2[C@H](C1)c1cc(F)ccc1N2c1ccc(F)cc1)c1ccc(F)cc1 (stereo in doubt; 2a)	0.025	–	–	–	ED50 (Rattus norvegicus [6]): 0.05 mg/kg; ED50 (Rattus norvegicus [7]): 0.02 mg/kg; ED50 (Rattus norvegicus [2]): 0.21 mg/kg
O[C@H](CCCN1CC[C@H]2[C@H](C1)c1cc(F)ccc1N2c1ccc(F)cc1)c1ccc(F)cc1 (stereo in doubt; 2b)	0.35	–	–	–	ED50 (Rattus norvegicus [6]): 5.7 mg/kg; ED50 (Rattus norvegicus [7]): >10 mg/kg; ED50 (Rattus norvegicus [2]): >10 mg/kg
O[C@H](CCCN1CC[C@@H]2[C@@H](C1)c1cc(F)ccc1N2c1ccc(F)cc1)c1ccc(F)cc1 (stereo in doubt; 2c)	0.022	–	–	–	ED50 (Rattus norvegicus [6]): 0.02 mg/kg; ED50 (Rattus norvegicus [7]): 0.02 mg/kg; ED50 (Rattus norvegicus [2]): 0.05 mg/kg
O[C@H](CCCN1CC[C@@H]2[C@@H](C1)c1cc(F)ccc1N2c1ccc(F)cc1)c1ccc(F)cc1 (stereo in doubt; 2d)	1.8	–	–	–	ED50 (Rattus norvegicus [6]): 18.1 mg/kg; ED50 (Rattus norvegicus [7]): >10 mg/kg; ED50 (Rattus norvegicus [2]): >10 mg/kg
CN1[C@@H]2CC[C@H]1C[C@@H](OC(=O)C(CO)c1ccccc1)C2.O=S(=O)(O)O (some centres not stated) [ATROPINE SULFATE]	–	–	–	–	Pupil size (Mus musculus [11]): 1.98 mm
CN1CCN(C2=Nc3cc(Cl)ccc3Nc3ccccc32)CC1 [CLOZAPINE]	–	–	–	–	Pupil size (Mus musculus [12]): 1.13 mm
CNCCCN1c2ccccc2CCc2ccccc21.Cl [DESIPRAMINE HYDROCHLORIDE]	–	–	–	–	Pupil size (Mus musculus [13]): 0.66 mm
OC(CCCN1CCc2c(c3cc(F)ccc3n2-c2ccc(F)cc2)C1)c1ccc(F)cc1 (configuration not stated) [FLUTROLINE]	0.012	1	–	–	ED50 (Rattus norvegicus [6]; [15]): 0.15 mg/kg; ED50 (Rattus norvegicus [7]; [16]): 2.2 mg/kg
O=C(CCCN1CCC(O)(c2ccc(Cl)cc2)CC1)c1ccc(F)cc1 [HALOPERIDOL]	–	0.66	–	–	ED50 (Rattus norvegicus [6]; [15]): 0.75 mg/kg; ED50 (Rattus norvegicus [7]; [16]): > 10 mg/kg
OC1(c2ccc(Cl)c(C(F)(F)F)c2)CCN(CCCC(c2ccc(F)cc2)c2ccc(F)cc2)CC1 [PENFLURIDOL]	0.062	~32	–	–	ED50 (Rattus norvegicus [6]; [15]): 2.4 mg/kg; ED50 (Rattus norvegicus [7]; [16]): 3.9 mg/kg

Source: ChEMBL document CHEMBL1123213, “Neuroleptic activity of chiral trans-hexahydro-gamma-carbolines” (J Med Chem, 1986)
